Reference: ChEMBL document CHEMBL4477226, “Reduction Sensitive Lipid Conjugates of Tenofovir: Synthesis, Stability, and Antiviral Activity” (J Med Chem, 2016)
Counter-ions that a name gives are not always drawn.

How the values were obtained:
[1] = Half life in pH 7.4 Tris HCl buffer containing KCl at 10^-3 M by HPLC analysis; type: physicochemical
[2] = Half life in pH 2 solution at 10^-3 M by HPLC analysis; type: physicochemical
[3] = Half life in human serum at 10^-3 M by HPLC analysis; type: ADME, cell-free
[4] = Half life in human gastric juice; type: ADME, tissue-based
[5] = Half life in RPMI 1640 culture medium at 10^-3 M by HPLC analysis; type: physicochemical
HepG2 2.2.15 = assay: (§1) Cytotoxicity against human HepG2.2.15 cells assessed as reduction in cell viability after 6 days by XTT assay; type: cell-based; conditions: hepg2 2.2.15, 144 h
[6] = tested on: Human immunodeficiency virus 1; assay: Antiviral activity against HIV1 infected in human PBMC assessed as inhibition of viral replication by measuring reverse transcriptase activity in cell supernatant preincubated with cells followed by viral infection measured after 7 days by radioactive incorporation polymerization assay; type: functional, organism-based
Summary of the method: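 HIV-infected PBMCs; antiviral activity read as reverse transcriptase in cell supernatants; EC50 is the concentration in μM that inhibits HIV-1 by 50%.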

PBMC = assay: (§2) Cytotoxicity against human PBMC assessed as reduction in cell viability by XTT assay; type: cell-based
Summary of the method: (§3)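 CC50 is the concentration in μM that reduces viability of uninfected PBMCs by 50%.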

[7] = Therapeutic index, ratio of CC50 for human PBMC to EC50 for HIV1 infected in human PBMC; type: toxicity; conditions: read-out: Ratio CC50/EC50
Summary of the method: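 TI is the ratio of PBMC CC50 (uninfected cells, 50% viability loss) to EC50 for 50% inhibition of HIV-1, both in μM; HIV-1 activity measured as reverse transcriptase in supernatants of infected PBMCs.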

[8] = Therapeutic index, ratio of CC50 for human HepG2.2.15 cells to EC50 for HBV infected in human HepG2.2.15 cells; type: toxicity, cell-based; conditions: read-out: Ratio CC50/EC50
Hepatitis B virus = assay: Antiviral activity against HBV infected in human HepG2.2.15 cells assessed as inhibition of viral DNA in cell supernatant incubated for 3 days in presence of 10% FBS followed by compound treatment in absence of 10% FBS for 3 days by qRT-PCR method; type: functional, organism-based; conditions: HepG2.2.15, 72 h
Summary of the method: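 HBV assay in HepG2.2.15 cells; viral DNA quantified by qPCR after 6 days of incubation.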

[9] = as §1; type: cell-based, HepG2 2.2.15; conditions: HepG2.2.15 cells
[10] = as §2; type: cell-based; summary of the method: as §3
[11] = Stability in pH 7.4 phosphate buffered saline assessed as lipid adsorption on glass surface using pyrex glassware measured up to 1440 mins by LC-MS analysis; type: physicochemical; conditions: buffer, pH 7.4, 24 h
[12] = Stability in pH 7.4 phosphate buffered saline assessed as lipid adsorption on glass surface using silanized glassware measured up to 1440 mins by LC-MS analysis; type: physicochemical; conditions: buffer, pH 7.4, 24 h
[13] = Stability in pH 7.4 phosphate buffered saline assessed as lipid adsorption on glass surface using kimax glassware measured up to 1440 mins by LC-MS analysis; type: physicochemical; conditions: buffer, pH 7.4, 24 h
[14] = Half life in pH 7.4 phosphate buffered saline at 2 mg by LC-MS analysis; type: physicochemical
Summary of the method: (§4)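 Compound incubated in human serum, PBS (pH 7.4), DMEM, or carbonate/bicarbonate buffer (pH 9). Aliquots were taken at several time points over 2 h, with a final sample at 24 h, and analysed by LC-MS to follow decomposition. Half-life was derived from loss of parent over time.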

[15] = Stability in DMEM at 2 mg by LC-MS analysis; type: physicochemical; conditions: in vitro; summary of the method: as §4
[16] = Stability in pH 9 Sodium carbonate/bicarbonate buffer at 2 mg by LC-MS analysis; type: physicochemical; conditions: in vitro; summary of the method: as §4
[17] = Half life in pH 9 Sodium carbonate/bicarbonate buffer at 2 mg using kimax glassware by LC-MS analysis; type: physicochemical; summary of the method: as §4
[18] = Therapeutic index, ratio of CC90 for human PBMC to EC90 for HIV1 infected in human PBMC; type: toxicity; conditions: read-out: TI
Summary of the method: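 HIV-1-infected human PBMCs; antiviral effect read as reverse transcriptase activity in culture supernatants. Toxicity measured as loss of viability in uninfected PBMCs. Index calculated as the cytotoxic concentration divided by the effective concentration at the 90% level (CC90/EC90).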

[19] = Half life in human plasma at 2 mg by LC-MS analysis; type: ADME, cell-free; summary of the method: as §4
[20] = Half life in DMEM at 2 mg using kimax glassware by LC-MS analysis; type: physicochemical; summary of the method: as §4
[21] = Half life in pH 7.4 phosphate buffered saline at 2 mg using kimax glassware by LC-MS analysis; type: physicochemical; summary of the method: as §4
[22] = Oral bioavailability in rat at 30 mg/kg, administered through gastric intubation by HPLC analysis; type: ADME, organism-based; conditions: in vivo
[23] = Oral bioavailability in rhesus monkey by HPLC analysis; type: ADME, organism-based, Macaca mulatta; conditions: in vivo
[24] = Oral bioavailability in mouse; type: ADME, organism-based; conditions: in vivo

Structure (SMILES)	EC50 [6] [µM]	CC50 (PBMC) [µM]	selectivity ratio [7]	selectivity ratio [8]	EC50 (Hepatitis B virus) [µM]	also measured
Nc1ncnc2c1ncn2CCOCP(=O)(OCCSSCCO)OCCSSCCO						half-life at 1000 µM [1]: > 24 h; half-life at 1000 µM [2]: > 24 h; half-life at 1000 µM [3]: < 4.98 min; half-life [4]: > 24 h; half-life at 1000 µM [5]: > 24 h
CCCCCCCCCCCCSSCCOP(=O)(O)CO[C@H](C)Cn1cnc2c(N)ncnc21	0.003	25	8300	> 30	1.67	CC50 (HepG2 2.2.15): > 50 µM
CCCCCCCCCCCCCCCCSSCCOP(=O)(CO[C@H](C)Cn1cnc2c(N)ncnc21)Nc1ccccc1 (some centres undefined)	0.005	34.2	7000			
CCCCCCCCCCCCCCCCCCSSCCOP(=O)(CO[C@H](C)Cn1cnc2c(N)ncnc21)OCCSSCCCCCCCCCCCCCCCCCC	0.331		> 76	> 1	> 25	CC50 at 144 h [9]: > 25 µM; CC50 [10]: > 25 µM
CCCCCCCCCCCCCCCCSSCCOP(=O)(CO[C@H](C)Cn1cnc2c(N)ncnc21)OCc1ccccc1 (some centres undefined)	0.018	41.1	2300			
CCCCCCCCCCCCCCCCSSCCOP(=O)(CO[C@H](C)Cn1cnc2c(N)ncnc21)OCCC (some centres undefined)	0.216	10.6	49			
CCCCCCCCCCSSCCOP(=O)(O)CO[C@H](C)Cn1cnc2c(N)ncnc21	0.085	> 50	> 590	> 1	> 50	CC50 (HepG2 2.2.15): > 50 µM
CCCCCCCCCCSSCCOP(=O)(CO[C@H](C)Cn1cnc2c(N)ncnc21)OCCSSCCCCCCCCCC	0.349		> 287	> 1	> 100	CC50 at 144 h [9]: > 100 µM; CC50 [10]: > 100 µM
CCCCCCCCCCCCCCCCOCCCOC[C@H]1O[C@@H](n2ccc(=O)[nH]c2=O)[C@H](F)[C@@H]1O						Stability [11]: Unstable; Stability [12]: Unstable; Stability [13]: Stable
C[C@H](Cn1cnc2c(N)ncnc21)OCP(=O)(O)OCCS		> 100			41.9	CC50 (HepG2 2.2.15): > 100 µM
CCCCCCCCCCCCCCCCSSCCOP(=O)(CO[C@H](C)Cn1cnc2c(N)ncnc21)OCC (some centres undefined)	0.349	36.2	104			
CCCCCCCCCCCCCCCCCCSSCCOP(=O)(O)CO[C@H](C)Cn1cnc2c(N)ncnc21	0.0006	6.36	11000	> 50	0.505	CC50 (HepG2 2.2.15): > 50 µM
CCCCCCCCCCCCSSCCOP(=O)(CO[C@H](C)Cn1cnc2c(N)ncnc21)OCCSSCCCCCCCCCCCC	1.18		> 85	> 1	> 100	CC50 at 144 h [9]: > 100 µM; CC50 [10]: > 100 µM
CCCCCCCCCCCCCCCCSSCCOP(=O)(O)CO[C@H](C)Cn1cnc2c(N)ncnc21.N	0.00065	14.3	22000	1200 to 1250	0.02	CC50 (HepG2 2.2.15): > 25 µM; half-life [14]: < 0.333 h; Stability [15]: Unstable; Stability [16]: Unstable; half-life [17]: < 2 h; selectivity ratio [18]: 11000; t1/2 [19]: > 24 h; half-life [20]: < 2 h; half-life [21]: < 2 h
CCCCCCCCCCCCCCCCSSCCOP(=O)(CO[C@H](C)Cn1cnc2c(N)ncnc21)OCCSSCCCCCCCCCCCCCCCC	6.32		4	> 1	> 25	CC50 at 144 h [9]: > 25 µM; CC50 [10]: > 25 µM
CCCCCCCCCCCCCCCCSSCCOP(=O)(CO[C@H](C)Cn1cnc2c(N)ncnc21)OC (some centres undefined)	0.026	38.2	1500			
CCCCCCCCCCCCCCCCSSCCOP(=O)(CO[C@H](C)Cn1cnc2c(N)ncnc21)OCCCCCCCC (some centres undefined)	0.911		> 50			CC50 [10]: > 50 µM
CCCCCCCCCCCCCCCCSSCCOP(=O)(CO[C@H](C)Cn1cnc2c(N)ncnc21)OCCCC (some centres undefined)	0.19	27.9	150			
CCCCCCCCCCCCCCSSCCOP(=O)(CO[C@H](C)Cn1cnc2c(N)ncnc21)OCCSSCCCCCCCCCCCCCC	0.189		> 529	> 1	> 100	CC50 at 144 h [9]: > 100 µM; CC50 [10]: > 100 µM
C[C@H](Cn1cnc2c(N)ncnc21)OCP(=O)(O)OCCSSCCO	1.61	> 100	> 62.1	> 8.6	11.6	CC50 (HepG2 2.2.15): > 100 µM; half-life [14]: 3.5 h; t1/2 [19]: < 0.567 h
CCCCCCCCCCCCCCSSCCOP(=O)(O)CO[C@H](C)Cn1cnc2c(N)ncnc21.N	0.0005	14	28000 to 30000	> 56	0.444	CC50 (HepG2 2.2.15): > 25 µM; Stability [15]: Unstable; Stability [16]: Unstable; half-life [17]: < 2 h; selectivity ratio [18]: 11000; t1/2 [19]: > 24 h; half-life [20]: < 2 h; half-life [21]: < 2 h
CCCCCCCCCCCCCCCCSSCCOP(=O)(CO[C@H](C)Cn1cnc2c(N)ncnc21)OCC(C)(C)C (mixture of isomers)	0.14	> 100	> 700			
Nc1ncnc2c1ncn2CCOCP(=O)(O)O [ADEFOVIR]						bioavailability [22]: 8 to 11%; bioavailability [23]: < 1%
C[C@H](Cn1cnc2c(N)ncnc21)OCP(=O)(O)O [TENOFOVIR ANHYDROUS]	0.319	> 100	> 300			bioavailability [24]: 2%
CC(C)OC(=O)OCOP(=O)(CO[C@H](C)Cn1cnc2c(N)ncnc21)OCOC(=O)OC(C)C [TENOFOVIR DISOPROXIL FUMARATE]	0.0046	43.7	9500	86 to 190	0.34	CC50 at 144 h [9]: 29.2 to 64.5 µM; selectivity ratio [18]: 1300
CCCCCCCCCCCCCCCCOCCCOP(=O)(O)CO[C@H](C)Cn1cnc2c(N)ncnc21 [TENOFOVIR EXALIDEX]	0.02	> 100	> 5000			
